Laboratory results taken from ChEMBL document CHEMBL1122632, “Synthesis and antitumor activity of cis-dichloroplatinum (II)-N-aminated nucleoside complexes” (J Med Chem, 1984).
Converted amounts (≈) assume the structure as drawn. “And” between values parts separate entries of the source, which are not always exact repeats. Identical values can stand only once. Values belong to the compound of their own block, whether it stands above or below them.

What was measured:
[1] = test system: L1210; test: Ratio of median survival time of the mice bearing L1210 cells in treated(T) vs. control(C) at a dose of 114 mg/kg x 2 days; assay type: functional, Mus musculus
Summary of the method: (§1)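 (BALB/c x DBA/2)F1 mice, 20 g, implanted ip with 10^4 L1210 cells. Test samples in saline (0.2 mL) given ip on days 1 and 5 after tumor inoculation; doses above 100 mg/kg homogenized with Nikkol (7 times by weight) as vehicle. Activity from median survival time of treated group versus control group (T/C).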

[2] = test system: L1210; test: Ratio of median survival time of the mice bearing L1210 cells in treated(T) vs. control(C) at a dose of 2 mg/kg x 2 days; assay type: functional, Mus musculus; summary of the method: as §1
[3] = test system: L1210; test: In vitro inhibitory effect on growth of L1210 cells; (10E-6); assay type: functional, cell-based; details: Mus musculus
Summary of the method: (§2)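 L1210 cells (10^5 in 1 mL) were grown in RPMI 1640 with 10% FCS and kanamycin, at 37 °C in CO2, for 48 h. Compounds were heated at 110 °C for 8 h, dissolved in medium and tested at ≥6 concentrations. Viability was scored by 0.17% Trypan blue exclusion against drug-free controls. IC50 was the concentration halving living cell number, taken from the log-probit dose-response curve.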

[4] = test system: L1210; test: In vitro inhibition of L1210 (murine leukemia) cell growth.; assay type: functional, cell-based, Mus musculus; details: Mus musculus, L1210; read-out: IC50; summary of the method: as §2
[5] = test system: L1210; test: Median survival time (MST) of mice bearing L1210 cells was determined at a dose of 114 mg/kg x 2 days administered ip.; assay type: functional, Mus musculus; summary of the method: as §1
[6] = test system: L1210; test: Median survival time (MST) of mice bearing L1210 cells was determined at a dose of 2 mg/kg x 2 days administered ip.; assay type: functional, Mus musculus; summary of the method: as §1
[7] = test system: L1210; test: Ratio of median survival time of the mice bearing L1210 cells in treated(T) vs. control(C) at a dose of 112 mg/kg x 2 days; assay type: functional, Mus musculus; summary of the method: as §1
[8] = test system: L1210; test: Ratio of median survival time of the mice bearing L1210 cells in treated(T) vs. control(C) at a dose of 30 mg/kg x 2 days; assay type: functional, Mus musculus; summary of the method: as §1
[9] = test system: L1210; test: In vitro inhibitory effect on growth of L1210 cells; 1.5*10e-3; assay type: functional, cell-based; details: Mus musculus; summary of the method: as §2
[10] = test system: L1210; test: Median survival time (MST) of mice bearing L1210 cells was determined at a dose of 59 mg/kg x 2 days administered ip; Toxic.; assay type: functional, organism-based; set-up: dose 59 mg/kg; details: Mus musculus
Summary of the method: (§3)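 (BALB/c × DBA/2)F1 mice (20 g) were implanted ip with 10^4 L1210 cells. Compounds in saline (0.2 mL) were given ip on days 1 and 5; doses above 100 mg/kg were homogenized with Nikkol (7× by weight). Activity was scored as median survival time of treated mice and expressed as T/C, the ratio of treated to control median survival time.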

[11] = test system: L1210; test: Median survival time (MST) of mice bearing L1210 cells was determined at a dose of 2 mg/kg x 2 days administered ip; Toxic.; assay type: functional, organism-based; set-up: dose 2 mg/kg; details: Mus musculus; summary of the method: as §3
[12] = test system: L1210; test: Median survival time (MST) of mice bearing L1210 cells was determined at a dose of 300 mg/kg x 2 days administered ip; Toxic; assay type: functional, organism-based; set-up: dose 300 mg/kg; details: Mus musculus; summary of the method: as §3
[13] = test system: L1210; test: Ratio of median survival time of the mice bearing L1210 cells in treated(T) vs. control(C) at a dose of 10 mg/kg x 2 days; assay type: functional, organism-based; set-up: dose 10 mg/kg; details: Mus musculus; summary of the method: as §3
[14] = test system: L1210; test: Ratio of median survival time of the mice bearing L1210 cells in treated(T) vs. control(C) at a dose of 100 mg/kg x 2 days; assay type: functional, organism-based; set-up: dose 100 mg/kg; details: Mus musculus; summary of the method: as §3
[15] = test system: L1210; test: Ratio of median survival time of the mice bearing L1210 cells in treated(T) vs. control(C) at a dose of 200 mg/kg x 2 days; assay type: functional, organism-based; set-up: dose 200 mg/kg; details: Mus musculus; summary of the method: as §3
[16] = test system: L1210; test: Ratio of median survival time of the mice bearing L1210 cells in treated(T) vs. control(C) at a dose of 25 mg/kg x 2 days; assay type: functional, organism-based; set-up: dose 25 mg/kg; details: Mus musculus; summary of the method: as §3
[17] = test system: L1210; test: Ratio of median survival time of the mice bearing L1210 cells in treated(T) vs. control(C) at a dose of 50 mg/kg x 2 days; assay type: functional, organism-based; set-up: dose 50 mg/kg; details: Mus musculus; summary of the method: as §3
[18] = test system: L1210; test: Median survival time (MST) of mice bearing L1210 cells was determined at a dose of 50 mg/kg x 2 days administered ip.; assay type: functional, organism-based; set-up: dose 50 mg/kg; details: Mus musculus; summary of the method: as §3
[19] = test system: L1210; test: Median survival time (MST) of mice bearing L1210 cells was determined at a dose of 25 mg/kg x 2 days administered ip.; assay type: functional, organism-based; set-up: dose 25 mg/kg; details: Mus musculus; summary of the method: as §3
[20] = test system: L1210; test: Median survival time (MST) of mice bearing L1210 cells was determined at a dose of 100 mg/kg x 2 days administered ip.; assay type: functional, organism-based; set-up: dose 100 mg/kg; details: Mus musculus; summary of the method: as §3
[21] = test system: L1210; test: Median survival time (MST) of mice bearing L1210 cells was determined at a dose of 200 mg/kg x 2 days administered ip.; assay type: functional, organism-based; set-up: dose 200 mg/kg; details: Mus musculus; summary of the method: as §3
[22] = test system: L1210; test: Median survival time (MST) of mice bearing L1210 cells was determined at a dose of 10 mg/kg x 2 days administered ip.; assay type: functional, organism-based; set-up: dose 10 mg/kg; details: Mus musculus; summary of the method: as §3
[23] = test system: Mus musculus; test: Blood urea nitrogen values in ICR mice after intraperitoneal administration at an equivalent molar dose of the LD50 of […](13 mg/kg) on day 3; assay type: functional, organism-based
Summary of the method: (§4)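 ICR mice (25-30 weeks, 39 ± 4 g), 5-6 per group, given one ip dose of 0.043 mmol/kg, equimolar to 13 mg/kg cis-DDP. On days 3, 6 and 9, blood was drawn from the heart under ether anesthesia and stored frozen. BUN was measured later by a modified urease indophenol method. Results are mean ± SD, mg/100 mL blood, compared with untreated controls.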

[24] = test system: Mus musculus; test: Blood urea nitrogen values in ICR mice after intraperitoneal administration at an equivalent molar dose of the LD50 of […](13 mg/kg) on day 6; assay type: functional, organism-based; summary of the method: as §4
[25] = test system: Mus musculus; test: Blood urea nitrogen values in ICR mice after intraperitoneal administration at an equivalent molar dose of the LD50 of […](13 mg/kg) on day 9; assay type: functional, organism-based; summary of the method: as §4
[26] = test system: Mus musculus; test: Effect on body weight in ICR mice was determined after intraperitoneal administration on day 3; assay type: functional, organism-based
Summary of the method: (§5)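 ICR mice (25-30 weeks, 39 ± 4 g), 5-6 per group, given one ip dose of 0.043 mmol/kg, equimolar to 13 mg/kg cis-DDP. Body and kidney weights were taken on days 3, 6 and 9 and compared with untreated controls. Weights are paired, mean ± SD.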

[27] = test system: Mus musculus; test: Effect on body weight in ICR mice was determined after intraperitoneal administration on day 6; assay type: functional, organism-based; summary of the method: as §5
[28] = test system: Mus musculus; test: Effect on body weight in ICR mice was determined after intraperitoneal administration on day 9; assay type: functional, organism-based; summary of the method: as §5
[29] = test system: Mus musculus; test: Effect on kidney weight in ICR mice was determined after intraperitoneal administration on day 3; assay type: functional, organism-based; summary of the method: as §5
[30] = test system: Mus musculus; test: Effect on kidney weight in ICR mice was determined after intraperitoneal administration on day 6; assay type: functional, organism-based; summary of the method: as §5
[31] = test system: Mus musculus; test: Effect on kidney weight in ICR mice was determined after intraperitoneal administration on day 9; assay type: functional, organism-based; summary of the method: as §5
[32] = test system: L1210; test: Median survival time (MST) of mice bearing L1210 cells was determined at a dose of 115 mg/kg x 2 days administered ip; Toxic.; assay type: functional, organism-based; set-up: dose 115 mg/kg; details: Mus musculus; summary of the method: as §3

Compound: N=c1c2ccn(C3O[C@H](CO)[C@@H](O)[C@H]3O)c2ncn1N (stereo partly drawn)
T/C [1]: 95%
T/C [2]: 110%
IC50 [3]: 8.5 µM
IC50 [4]: 2.7 µg/mL (≈ 9.6 µM)
MST [5]: 9.5 days
MST [6]: 11 days

IC50 [4]: 400 µg/mL and 1.36 mM
Compound: N=c1ccn([C@@H]2O[C@H](CO)[C@@H](O)[C@H]2O)c(=O)n1N

Compound: N=c1ccn([C@@H]2O[C@H](CO)[C@@H](O)[C@@H]2O)c(=O)n1N
T/C [7]: 100%
T/C [8]: 95%
IC50 [9]: 1530 µM
IC50 [4]: 45 µg/mL (≈ 174 µM)
MST [5]: 10 days
MST [6]: 9.5 days

IC50 [4]: 2000 µg/mL and 7.18 mM
Compound: N=c1ccn([C@H]2C[C@H](O)[C@@H](CO)O2)c(=O)n1N

Compound: 3-amino-2'-deoxycytidine hydrochloridecis-DDP
MST [10]: Toxic
MST [11]: Toxic

Compound: 3-amino-2'-deoxycytidine-dichloroplatinum (II)
MST [12]: Toxic
T/C [13]: 125%
T/C [14]: 181%
T/C [15]: 106%
T/C [16]: 131%
T/C [17]: 162%
MST [18]: 13 days
MST [19]: 10.5 days
MST [20]: 14.5 days
MST [21]: 8.5 days
MST [22]: 10 days
Blood urea nitrogen [23]: 27.2 mg 100ml-1
Blood urea nitrogen [24]: 28 mg 100ml-1
Blood urea nitrogen [25]: 26 mg 100ml-1
Body weight [26]: 38.3
Body weight [27]: 39.3
Body weight [28]: 35.5
Kidney weight [29]: 626
Kidney weight [30]: 654
Kidney weight [31]: 634

Compound: 3-amino-cytidine hydrochloridecis-DDP
MST [32]: Toxic
MST [11]: Toxic
